# Experimental data from different studies.
# Protocols differ between the studies behind these lines.
Structure (SMILES),target or system,test,test system,setting,endpoint,result
Cc1c(Cc2ccccc2)c(=O)oc2c(C)c(OCC(=O)NN=Cc3ccc(Cl)cc3)ccc12,MDA-MB-231,"cell growth or viability, MTT",,250 µg/mL,viability,21.2%
C[C@@H]1CC[C@@H]([C@](O)(CNCc2cccc3ccccc23)COCc2ccccc2)[C@H](OCc2ccccc2)C1,MDA-MB-231,"cell growth or viability, MTT",,"10 µM, 72 h",inhibition,96.8%
O=C(CO/N=c1\cc2n(-c3ccc(Cl)cc3)c3ccccc3nc-2cc1Nc1ccc(Cl)cc1)NCc1ccc2c(c1)CCO2,Neisseria gonorrhoeae,microbial growth,ATCC49226,,MIC,15 µM
CCOc1ccc2c(C)c(CC)c(=O)oc2c1C,MDA-MB-231,"cell growth or viability, MTT",,31.25 µg/mL,viability,100%
C=CCO/N=c1\cc2n(-c3ccc(Cl)cc3)c3ccccc3nc-2cc1Nc1ccc(Cl)cc1,Neisseria gonorrhoeae,microbial growth,ATCC49226,,MIC,15 µM
Cc1c(Cc2ccccc2)c(=O)oc2c(C)c(OCC(=O)NN=Cc3ccccc3)ccc12,MDA-MB-231,"cell growth or viability, MTT",,125 µg/mL,viability,8.96%
O=C(O)CNC(=O)CO/N=c1\cc2n(-c3ccc(Cl)cc3)c3ccccc3nc-2cc1Nc1ccc(Cl)cc1,Neisseria gonorrhoeae,microbial growth,ATCC49226,,MIC,1.88 µM
COc1ccc(COC[C@@](O)(CNCc2ccc(F)cc2)[C@@H]2CC[C@@H](C)C[C@H]2OCc2ccc(OC)cc2)cc1,MDA-MB-231,"cell growth or viability, MTT",,"10 µM, 72 h",inhibition,91.7%
CC(C)/N=c1\cc2n(-c3ccc(Cl)cc3)c3ccccc3nc-2cc1Nc1ccc(Cl)cc1,Neisseria gonorrhoeae,microbial growth,ATCC49226,,MIC,0.94 µM
C[C@@H]1CC[C@@H]([C@](O)(CNCc2ccc(F)cc2)COCc2ccc(F)cc2)[C@H](OCc2ccc(F)cc2)C1,MDA-MB-231,"cell growth or viability, MTT",,"10 µM, 72 h",inhibition,88.9%
Cc1c(Cc2ccccc2)c(=O)oc2c(C)c(OCC(=O)NN=Cc3ccc([N+](=O)[O-])cc3)ccc12,MDA-MB-231,"cell growth or viability, MTT",,500 µg/mL,viability,14.4%
COc1ccc(CNC[C@](O)(COCc2ccc(F)cc2)[C@@H]2CC[C@@H](C)C[C@H]2OCc2ccc(F)cc2)cc1,MDA-MB-231,"cell growth or viability, MTT",,"30 µM, 72 h",inhibition,99.4%
CO/N=c1\cc2n(-c3ccc(Cl)cc3)c3ccccc3nc-2cc1Nc1ccc(Cl)cc1,Neisseria gonorrhoeae,microbial growth,ATCC49226,,MIC,0.94 µM
COc1ccc(COC[C@@](O)(CNCc2ccccc2)[C@@H]2CC[C@@H](C)C[C@H]2OCc2ccc(OC)cc2)cc1,MDA-MB-231,"cell growth or viability, MTT",,"30 µM, 72 h",inhibition,101%
COC1=CC(=O)c2ccccc2C1=O,Lodderomyces parapsilosis,"microbial growth, broth dilution",ATCC22019,24 h,MIC,6.25 µg/mL
